Data from ChEMBL document CHEMBL3407494, “Design, synthesis, and biological evaluation of combretabenzodiazepines: a novel class of anti-tubulin agents” (J Med Chem, 2015).
Calls of active or inactive are those of the source. The rule behind the calls is not given here.

Columns and labels:
[1] = Cell cycle arrest in human SH-SY5Y cells assessed as accumulation at G2/M phase at IC50 after 16 hrs by flow cytometry (reference value: 18.5 %); type: functional, cell-based
Method in brief: (§1)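 SH-SY5Y neuroblastoma cells were kept in 50% DMEM/50% F-12 with 10% FBS and 2 mM L-glutamine. Cells were exposed 16 h to vehicle or compound, washed in PBS and fixed in 70% EtOH at -20 °C. They were then treated with RNAse 100 μg/mL for 1 h at 37 °C and stained with 25 μg/mL propidium iodide plus 5 mM EDTA for 30 min at 4 °C in the dark. DNA content was read by flow cytometry; 3 experiments.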

[2] = Cytotoxicity against human SH-SY5Y cells assessed as cell viability at 1 uM after 48 hrs by MTT assay; type: functional; conditions: read-out: Activity
Method in brief: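 SH-SY5Y cells in 24-well plates were treated 48 h with 1 μM compound. They were washed in Locke's solution (10 mM HEPES pH 7.6) and given MTT 250 μg/mL for 1 h at 37 °C. Formazan was dissolved in isopropanol/0.1 M HCl and read at 570 nm. Result is % viable cells, 8-12 determinations from 3 experiments.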

[3] = Cell cycle arrest in human SH-SY5Y cells assessed as accumulation at G0G1 phase at 3 times IC50 after 16 hrs by flow cytometry (reference value: 70.2 %); type: functional, cell-based; method in brief: as §1
Tubulin = assay: (§2) Inhibition of tubulin (unknown origin) polymerization by fluorescence assay; type: protein-complex assay, Homo sapiens
Method in brief: (§3)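 Fluorescence-based kit assay. Tubulin was taken up in ice-cold buffer (80 mM PIPES, 2 mM MgCl2, 0.5 mM EGTA, 1 mM GTP, 20% glycerol) and added to wells containing compound or vehicle.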

Tubulin (Homo sapiens) [4] = biological target: T1, Tubulin (Homo sapiens) (UniProt P68371+Q9H4B7+P0DPH7+P68366+Q13509+Q71U36+P04350+Q3ZCM7+P07437+P68363+Q9BQE3+Q6PEY2+Q13885+Q9BVA1+Q9BUF5); assay: as §2; type: protein-complex assay; method in brief: as §3
[5] = Cell cycle arrest in human SH-SY5Y cells assessed as accumulation at G0G1 phase at IC50 after 16 hrs by flow cytometry (reference value: 70.2 %); type: functional, cell-based; method in brief: as §1
[6] = Cell cycle arrest in human SH-SY5Y cells assessed as accumulation at S phase at IC50 after 16 hrs by flow cytometry (reference value: 10.6 %); type: functional, cell-based; method in brief: as §1
[7] = Cell cycle arrest in human SH-SY5Y cells assessed as accumulation at S phase at 3 times IC50 after 16 hrs by flow cytometry (reference value: 10.6 %); type: functional, cell-based; method in brief: as §1
[8] = Cell cycle arrest in human SH-SY5Y cells assessed as accumulation at G2/M phase at 3 times IC50 after 16 hrs by flow cytometry (reference value: 18.5 %); type: functional, cell-based; method in brief: as §1
[9] = Cytotoxicity against human SH-SY5Y cells assessed as reduction in cell viability after 48 hrs by MTT assay; type: functional, cell-based
Method in brief: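 SH-SY5Y cells were exposed 48 h across a concentration range, then given MTT 250 μg/mL in Locke's solution for 1 h at 37 °C. Formazan was dissolved in isopropanol/0.1 M HCl and absorbance read at 570 nm. IC50 was taken from concentration-response curves; 8-12 determinations from 3 experiments.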

Tubulin (Homo sapiens) [10] = biological target: T1, Tubulin (Homo sapiens); assay: Inhibition of tubulin polymerization in human SH-SY5Y cells at 3 times IC50 after 16 hrs by Western blot analysis; type: cell-based
Tubulin (Homo sapiens) [11] = biological target: T1, Tubulin (Homo sapiens); assay: Inhibition of tubulin polymerization in human SH-SY5Y cells at 1 to 3 times IC50 after 16 hrs by immunocytochemistry; type: cell-based
[12] = Metabolic stability in human liver microsomes assessed as peak area after 60 mins by LC-UV analysis in presence of NADPH and GSH; type: ADME; conditions: read-out: Stability
Method in brief: (§4)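 Human liver microsomes were incubated with compound alone, with NADPH, with NADPH+GSH (60 min; phase I), or with UDPGA (30 min; phase II). Extracts were analysed by LC-UV, and remaining substrate is reported as peak area % relative to controls without microsomes.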

[13] = Metabolic stability in human liver microsomes assessed as peak area after 60 mins by LC-UV analysis in presence of NADPH; type: ADME; conditions: read-out: Stability; method in brief: as §4
[14] = Metabolic stability in human liver microsomes assessed as peak area after 30 mins by LC-UV analysis in presence of NADPH and UDPGA; type: ADME; conditions: read-out: Stability; method in brief: as §4
[15] = Metabolic stability in human liver microsomes assessed as peak area after 60 mins by LC-UV analysis; type: ADME; conditions: read-out: Stability; method in brief: as §4
Tubulin (Homo sapiens) [16] = biological target: T1, Tubulin (Homo sapiens); assay: Displacement of [3H]colchicine from tubulin (unknown origin) at 1 uM after 30 mins by beta-counting; type: protein-complex assay
Method in brief: (§5)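 It was preincubated 30 min at 37 °C with test compound at 1 or 10 μM, then given 0.2 μCi [3H]colchicine for 1 h at 37 °C. Samples were stopped with ice-cold water, filtered on nitrocellulose and counted by β-counter. Results are % inhibition, ≥7 replicates from 3 experiments.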

Tubulin (Homo sapiens) [17] = biological target: T1, Tubulin (Homo sapiens); assay: Displacement of [3H]colchicine from tubulin (unknown origin) at 10 uM after 30 mins by beta-counting; type: protein-complex assay; method in brief: as §5

COc1cc(C2=NCC(=O)Nc3cc4c(cc32)OCO4)cc(OC)c1OC
Activity [1]: 38.1%
viability at 1 µM [2]: 35.1%
Activity [3]: 49.3%
IC50 (Tubulin): 13.6 µM
inhibition (Tubulin (Homo sapiens) [4]): Dose-dependent effect
Activity [5]: 49.1%
Activity [6]: 12.6%
Activity [7]: 12.6%
Activity [8]: 37.7%
IC50 [9]: 0.071 µM
inhibition (Tubulin (Homo sapiens) [10]): Active
inhibition (Tubulin (Homo sapiens) [11]): Active

COc1ccc2c(c1)N(C)C(=O)CN=C2c1cc(OC)c(OC)c(OC)c1
viability at 1 µM [2]: 32.9%
IC50 [9]: 0.28 µM

COc1cc(C2=NCC(=O)N(C)c3c2ccc(OC)c3OC)cc(OC)c1OC
viability at 1 µM [2]: 76.4%

COc1cc(C2=NCC(=O)N3COc4c(OC)ccc2c43)cc(OC)c1OC
viability at 1 µM [2]: 95.2%

COc1ccc(/C=C\c2cc(OC)c(OC)c(OC)c2)cc1O [COMBRETASTATIN A4]
Activity [1]: 38.4%
viability at 1 µM [2]: 33.4%
Activity [3]: 52.7%
remaining at 1 h [12]: 67%
Activity [5]: 51.1%
Activity [6]: 10%
Activity [7]: 11.4%
Activity [8]: 35.4%
IC50 [9]: 0.0027 µM
remaining at 1 h [13]: 75%
remaining at 0.5 h [14]: 39%
remaining at 1 h [15]: 100%

COc1ccc2c(c1O)NC(=O)CN=C2c1cc(OC)c(OC)c(OC)c1
inhibition (Tubulin (Homo sapiens) [16]): 48%
Activity [1]: 33%
viability at 1 µM [2]: 27.5%
Activity [3]: 47.5%
IC50 (Tubulin): 1.3 µM
remaining at 1 h [12]: 97%
Activity [5]: 48%
Activity [6]: 18.9%
Activity [7]: 17.9%
Activity [8]: 34.4%
IC50 [9]: 0.0039 µM
inhibition (Tubulin (Homo sapiens) [10]): Active
remaining at 1 h [13]: 96%
inhibition (Tubulin (Homo sapiens) [11]): Active
inhibition (Tubulin (Homo sapiens) [17]): 80%
remaining at 0.5 h [14]: 92%
remaining at 1 h [15]: 95%

COc1ccc2c(c1)C(c1cc(OC)c(OC)c(OC)c1)=NCC(=O)N2
viability at 1 µM [2]: 33.9%
IC50 [9]: 0.256 µM

COc1cc(C2=NCC(=O)N(C)c3cc4c(cc32)OCO4)cc(OC)c1OC
viability at 1 µM [2]: 46.4%

COc1cc(C2=NCC(=O)Nc3c2ccc(OC)c3OC)cc(OC)c1OC
viability at 1 µM [2]: 46.8%
IC50 [9]: 0.0903 µM

COc1cc2c(cc1O)C(c1cc(OC)c(OC)c(OC)c1)=NCC(=O)N2
viability at 1 µM [2]: 64.8%
IC50 [9]: 0.415 µM

COc1ccc2c(c1)C(c1cc(OC)c(OC)c(OC)c1)=NCC(=O)N2C
viability at 1 µM [2]: 44.4%
IC50 [9]: 0.862 µM

COc1cc2c(cc1OC)C(c1cc(OC)c(OC)c(OC)c1)=NCC(=O)N2
viability at 1 µM [2]: 102%

COc1ccc2c(c1)NC(=O)CN=C2c1cc(OC)c(OC)c(OC)c1
Activity [1]: 34.6%
viability at 1 µM [2]: 24.7%
Activity [3]: 45.5%
IC50 (Tubulin): 9 µM
inhibition (Tubulin (Homo sapiens) [4]): Dose-dependent effect
Activity [5]: 45.5%
Activity [6]: 2.1%
Activity [7]: 19.3%
Activity [8]: 35%
IC50 [9]: 0.0251 µM
inhibition (Tubulin (Homo sapiens) [10]): Active
inhibition (Tubulin (Homo sapiens) [11]): Active

COc1cc2c(cc1OC)N(C)C(=O)CN=C2c1cc(OC)c(OC)c(OC)c1
viability at 1 µM [2]: 105%
